Screening data (PubChem)
Measles CPE: protection of cells from measles virus | Measles virus-infected cells, CPE protection, absorbance | protection (pct of control), % at 4 µM | 140,000 compounds, 1.5% hits; in the data active = protection mostly above about 24%, no sharp cut-off; inactive = mostly below about 26%
BB579 growth dn: reduces growth of yeast BB579 in restrictive medium | S. cerevisiae BB579 growth, OD615, 48 h | inhibition, % at 10 µM | 140,000 compounds, 0.51% hits | AID 804;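 active = inhibition above a set limit, 3 SD over the mean compound inhibition, cut at about 44% in these data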
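System: DeaD yeast strain BB579; buffer or medium: CSMM-D dextrose restrictive medium; technique: OD at 615 nm; schedule: 4 h cell preincubation, 48 h compound exposure, 30 °C humidified; doses: single 10 µM dose; controls: amphotericin B 10 µg/mL, positive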
Yeast lifespan up: yeast lifespan extension | 130,000 compounds, 0.68% hits | inhibition of the nicotinamide effect, % at 10 µM | AID 775 | S. cerevisiae growth with nicotinamide, OD615; deaD strain in restrictive glucose medium;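 active = inhibition above a set limit, placed 3 SD over the median of all compounds, cut at about 26% in these data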
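System: Modified budding yeast, DeaD strain | Buffer or medium: Restrictive glucose medium | Also added: 1.5 mM nicotinamide | Doses: 10 µM single point, 0.25% DMSO | Schedule: 48 h compound exposure at 30 °C, humidified | Detection: Absorbance at 615 nm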
RAM network inh: yeast RAM network inhibition | S. cerevisiae dse1pr::URA3 reporter, 5-FOA growth OD615, 2 d; analog-sensitive cbk1-as2 kinase mutant strain | inhibition, % at 50 µM | 190,000 compounds, 1.8% hits;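 active = inhibition above a set limit, 3 SD over mean compound inhibition, cut at about 8.4% in these data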;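 note: inhibition rescues growth on 5-FOA so higher OD means more RAM inhibition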
Hits are given with their value; i = inactive; nt = no result given. Hits are enriched below; roughly 3.6% of the tested compounds scored in any of these assays.

SMILES	Measles CPE	BB579 growth dn	Yeast lifespan up	RAM network inh
O=C(CSCc1ccc(Cl)cc1)NCc1ccccn1	i	i	i	i
O=C(NC(c1ccc(Cl)cc1)c1c(O)ccc2ccccc12)c1ccccc1 (configuration not stated)	42	i	i	i
COC(=O)Cc1ccc2sc(-c3ccccc3)nc2c1	i	i	i	i
CCOc1ccccc1-c1nc(C(N)=O)c2[nH]c(=O)n(-c3ccccc3)c2n1	i	i	i	9.7
CC(=O)c1cnn(-c2cc(Oc3cccc(C)c3)ncn2)c1C	51	i	i	i
CCOc1ccc(NC(=O)CCC(=O)NNS(=O)(=O)c2ccccc2[N+](=O)[O-])cc1	nt	nt	nt	i
O=C(NCc1ccc2c(c1)OCO2)c1ccc(S(=O)(=O)N2CCCCC2)cc1	i	i	i	i
O=C1C=C(Nc2ccc(Cl)cc2Cl)CC(c2ccco2)C1 (configuration not stated)	nt	nt	nt	i
CCCCOc1ccc(C(=O)N/C(=C/C=C/c2ccccc2)C(=O)NCCCO)cc1	48	i	i	i
COc1ccc(CCn2c(-c3ccco3)nc3ccccc3c2=O)cc1OC	i	i	i	i
O=C(COc1ccccc1)N1CCN=C1SCc1cccnc1	i	56	i	i
COc1ccc2c3c(cccc13)C(=O)N(O)C2=O	i	i	58.1	i
CN(C)/C=N/S(=O)(=O)c1cccn1-c1ncc(C(F)(F)F)cc1Cl	nt	nt	nt	i
c1ccc2c(-n3cccn3)cccc2c1	39	i	i	i
Cc1ccccc1-c1ccc(=O)n(CC(=O)Nc2ccc(S(=O)(=O)N(C)C)cc2)n1	nt	nt	nt	8.9
CCOC(=O)c1ccc(NC(=O)Cn2nnc(-c3ccccc3F)n2)cc1	i	i	i	i
CCc1ccc(-n2cccc2/C=C2/C(=N)N3C(=NC2=O)SN=C3S(C)(=O)=O)cc1	nt	nt	nt	11
CCn1c(CSc2nccn2C)nc2cc(C(=O)O)ccc21	51	i	i	i
Cc1conc1NC(c1cccs1)c1ccc2cccnc2c1O (configuration not stated)	i	62.0	i	i
O=C(CCC(=O)OCC(=O)c1ccc(Cl)cc1)NC1CCCCC1	63.8	i	i	i
O=C(C1CCCN(CCCc2ccccc2)C1)N1CCCCC1 (configuration not stated)	i	i	i	i
Cn1c(/C=C/c2ccc([N+](=O)[O-])o2)nc2ccccc2c1=O	i	82	i	i
CSc1ccc(S(=O)(=O)NCc2ccc(Cl)cc2Cl)cc1	i	i	88	i
O=C(CSc1nc2ccccc2s1)c1cc2ccccc2o1	i	i	i	9.4
CCN1CCN(c2nc3ccccc3nc2C(C#N)S(=O)(=O)c2ccc(C)cc2)CC1 (configuration not stated)	i	i	i	i
SMILES	Measles CPE	BB579 growth dn	Yeast lifespan up	RAM network inh
Cc1ccc(C(NC(=O)C(C)C)c2cc([N+](=O)[O-])c3cccnc3c2O)cc1 (configuration not stated)	i	85.8	i	i
CCCCOC(=O)C1=C(C)Nc2nnnn2C1c1ccc(OC)c(OC)c1OC (configuration not stated)	46	i	i	i
COc1cccc(CNC(=O)c2nnn(-c3ccc(OC(F)(F)F)cc3)c2N)c1	i	i	i	i
Cc1cc(C2C(C#N)=C(N)Oc3n[nH]c(C)c32)c(C)s1 (configuration not stated)	i	i	71.1	i
COc1ccc(Nc2nc(Cl)c(C=O)s2)cc1	nt	nt	nt	i
O=S(=O)(c1ccccc1)c1ncc(C(F)(F)F)cc1Cl	nt	nt	nt	9.8
COc1ccc2cc(C(C)c3nc4ccccc4c(=O)n3N)ccc2c1 (configuration not stated)	i	i	30.9	i
O=C(CCSc1ccc(Cl)cc1)N1CCCCCC1	30.8	i	i	i
Cc1cc(C)c(C(=O)Nc2ccc(Br)c(C(F)(F)F)c2)c(C)c1	i	i	i	i
CCOC(=O)COc1ccc2ccccc2c1/C=C/[N+](=O)[O-]	i	i	39	i
COCc1cc(=O)[nH]c(Sc2c(-c3ccccc3)c3ccc(Cl)cc3[nH]c2=O)n1	i	i	i	i
O=C(CCCCn1c(=S)[nH]c2ccsc2c1=O)NCc1ccc2c(c1)OCO2	nt	nt	nt	i
Oc1c(Cl)cc(Cl)c2c1NCCC2	i	98.7	i	i
Cc1ccc(-n2nc(C)c3c2OC(N)=C(C#N)C3c2ccco2)cc1 (configuration not stated)	i	i	i	i
CCCCn1c(N)c(N(CCC(C)C)C(=O)COC(=O)c2ccco2)c(=O)[nH]c1=O	31	i	i	i
O=C(NCC(=O)N1CCN(S(=O)(=O)c2cccs2)CC1)c1ccc(Cl)cc1	nt	nt	nt	i
CCCn1c(C(C)NC(C)=O)nc2ccccc21 (configuration not stated)	i	44	i	i
O=C(Cc1cccs1)NNC(=S)NC(=O)c1ccccc1	i	86.5	i	i
O=C(NCC(c1cccnc1)N1CCN(c2ccc(F)cc2)CC1)c1ccco1 (configuration not stated)	nt	nt	nt	i
O=C(Nc1ccc(C#Cc2ccccc2)cc1)C1CC1	58.2	i	i	i
COCCCNC(=O)CN(c1ccc(OC)cc1)S(=O)(=O)c1ccc(NC(C)=O)cc1	53	i	i	i
CN1CCN(C(=S)NC(=O)c2ccc(C(C)(C)C)cc2)CC1	i	i	i	i
COc1ccc(CNC(=O)c2csc(Cc3ccc(Cl)cc3)n2)cc1	i	i	i	i
Cc1ccccc1C(=O)NNC(=S)NC(=O)c1ccccc1	i	i	30	i
CCCOC(=O)c1c(NC(=O)CSc2nc(-c3ccco3)cc(C(F)(F)F)n2)sc(C(=O)OC)c1C	i	i	i	8.8
SMILES	Measles CPE	BB579 growth dn	Yeast lifespan up	RAM network inh
CCCCCn1c(SCC(=O)OCC)nc2cc(C(=O)NCc3ccco3)ccc2c1=O	i	i	i	11.0
COc1ccc(CNC(=O)CN(C(=O)CCC(=O)Nc2ccccn2)c2cccc(C)c2)cc1	nt	nt	nt	10
CCOC(=O)c1ccc(NNC(=O)CC)c([N+](=O)[O-])c1	nt	nt	nt	i
COc1cc(CNC23CC4CC(CC(C4)C2)C3)ccc1OCc1ccccc1	nt	nt	nt	i
COC(=O)c1sc(N2CCN(c3ccc(Cl)cc3)CC2)nc1N	nt	nt	nt	i
CCOC(=O)c1ccc(NC(=O)CCc2nc(-c3ccccc3Cl)no2)cc1	i	i	i	i
CCCn1cnc2cc(NC(=O)c3cccs3)ccc21	nt	nt	nt	i
Nc1nc(CSc2ccc(Cl)cc2)nc(N2CCCCC2)n1	nt	nt	nt	9.0
COc1ccc(/C=N/NC(=O)C2COc3ccccc3O2)cc1OC (configuration not stated)	nt	nt	nt	i
